From ChEMBL document CHEMBL4828738, “Design, synthesis and evaluation of novel 5-phenylthiophene derivatives as potent fungicidal of Candida albicans and antifungal reagents of fluconazole-resistant fungi” (Eur J Med Chem, 2021)
In brackets after ≈: the same amount, converted by molar mass.

Legend:
Candida albicans [1] = assay: Fungicidal activity against Candida albicans ATCC SC5314 assessed as inhibition of visible fungal growth measured after 48 hrs; type: functional
Candida albicans [2] = assay: Anti-biofilm activity in Candida albicans CPCC400616 assessed as inhibition of biofilm formation incubated for 24 hrs by XTT assay; type: functional
Summary of the method: (§1)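 C. albicans CPCC400616 suspension placed in wells at 37 °C. Non-adherent cells and medium were removed at 3, 6, 18 or 24 h and wells washed with PBS. Compounds were added at a range of concentrations in fresh RPMI 1640 and incubated a further 24 h at 37 °C. Biofilm metabolic activity was read by XTT reduction.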

Candida albicans [3] = assay: Anti-biofilm activity in Candida albicans CPCC400616 assessed as inhibition of biofilm formation incubated for 6 hrs by XTT assay; type: functional; summary of the method: as §1
Candida albicans [4] = assay: Anti-biofilm activity in Candida albicans CPCC400616 assessed as inhibition of biofilm formation incubated for 3 hrs by XTT assay; type: functional; summary of the method: as §1
Candida albicans [5] = assay: Antifungal activity against Candida albicans ATCC SC5314 assessed as fungal growth inhibition by CLSI protocol based method; type: functional
Candida albicans [6] = assay: Antifungal activity against Candida albicans CPCC400616 assessed as fungal growth inhibition by CLSI protocol based method; type: functional
Candida tropicalis = assay: Antifungal activity against Candida tropicalis CGMCC 2.3739 assessed as fungal growth inhibition by CLSI protocol based method; type: functional
Cryptococcus neoformans = assay: Antifungal activity against Cryptococcus neoformans CGMCC2.3161 assessed as fungal growth inhibition by CLSI protocol based method; type: functional
Candida parapsilosis = assay: Antifungal activity against Candida parapsilosis GIM2.190 assessed as fungal growth inhibition by CLSI protocol based method; type: functional; details: Lodderomyces parapsilosis
Nakaseomyces glabratus = assay: Antifungal activity against Candida glabrata assessed as fungal growth inhibition by CLSI protocol based method; type: functional
Pichia kudriavzevii = assay: Antifungal activity against Candida krusei GIM2.1 assessed as fungal growth inhibition by CLSI protocol based method; type: functional
[7] = biological target: T1, Lanosterol 14-alpha demethylase (Candida albicans (strain SC5314 / ATCC MYA-2876) (Yeast), UniProt P10613); assay: Inhibition of CYP51 in Candida albicans assessed as lanosterol level at 0.015 ug/ml measured after 18 hrs by GC-MS analysis relative to control; set-up: scale not given: the % may be the effect or the level left; details: at 0.015 µg/mL
T1 sequence (P10613 whole entry): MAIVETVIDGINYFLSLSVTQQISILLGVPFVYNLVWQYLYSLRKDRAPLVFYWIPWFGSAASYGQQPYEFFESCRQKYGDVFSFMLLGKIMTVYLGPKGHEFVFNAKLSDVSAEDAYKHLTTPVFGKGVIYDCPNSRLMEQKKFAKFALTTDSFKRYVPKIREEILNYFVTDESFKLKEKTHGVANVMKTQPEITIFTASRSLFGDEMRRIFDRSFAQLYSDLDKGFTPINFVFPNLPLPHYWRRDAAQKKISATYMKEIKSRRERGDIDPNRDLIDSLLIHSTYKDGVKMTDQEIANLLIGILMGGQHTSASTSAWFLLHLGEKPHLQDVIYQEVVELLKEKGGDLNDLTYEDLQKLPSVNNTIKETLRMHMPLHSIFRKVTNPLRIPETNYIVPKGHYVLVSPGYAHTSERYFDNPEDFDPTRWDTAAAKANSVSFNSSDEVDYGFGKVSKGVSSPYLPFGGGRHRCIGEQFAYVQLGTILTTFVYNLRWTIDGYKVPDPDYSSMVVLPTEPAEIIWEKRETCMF

[8] = biological target: T1, Lanosterol 14-alpha demethylase; assay: Inhibition of CYP51 in Candida albicans assessed as Ergosterol level at 0.015 ug/ml measured after 18 hrs by GC-MS analysis (reference value: 96.93 %); set-up: scale not given: the % may be the effect or the level left; details: at 0.015 µg/mL
[9] = biological target: T1, Lanosterol 14-alpha demethylase; assay: Inhibition of CYP51 in Candida albicans assessed as Eburicol level at 0.015 ug/ml measured after 18 hrs by GC-MS analysis relative to control; set-up: scale not given: the % may be the effect or the level left; details: at 0.015 µg/mL
[10] = biological target: T1, Lanosterol 14-alpha demethylase; assay: Inhibition of CYP51 in Candida albicans assessed as 14alpha-methylfecosterol level at 0.015 ug/ml measured after 18 hrs by GC-MS analysis relative to control; set-up: scale not given: the % may be the effect or the level left; details: at 0.015 µg/mL
[11] = biological target: T1, Lanosterol 14-alpha demethylase; assay: Inhibition of CYP51 in Candida albicans assessed as other sterols level at 0.015 ug/ml measured after 18 hrs by GC-MS analysis relative to control; set-up: scale not given: the % may be the effect or the level left; details: at 0.015 µg/mL
THLE-2 = assay: Cytotoxicity against human THLE-2 cells assessed as reduction in cell viability measured after 96 hrs by MTT assay; type: ADME, cell-based; details: THLE-2, 96 h
A549 = assay: Cytotoxicity against human A549 cells assessed as reduction in cell viability measured after 96 hrs by MTT assay; type: ADME, cell-based; details: A549, 96 h
MCF7 = assay: Cytotoxicity against human MCF7 cells assessed as reduction in cell viability measured after 96 hrs by MTT assay; type: ADME, cell-based; details: MCF7, 96 h
[12] = Metabolic stability in human plasma assessed as parent compound remaining after 60 mins by LC-MS/MS analysis; type: ADME, cell-free; details: read-out: Stability
[13] = Metabolic stability in human plasma assessed as parent compound remaining after 120 mins by LC-MS/MS analysis; type: ADME, cell-free; details: read-out: Stability
[14] = Metabolic stability in human plasma assessed as half life after 60 mins by LC-MS/MS analysis; type: ADME, cell-free
Candida albicans [15] = assay: Anti-biofilm activity in Candida albicans CPCC400616 assessed as inhibition of biofilm formation measured up to 24 hrs by XTT assay; type: functional, organism-based; details: time hrs <=24
Summary of the method: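 C. albicans CPCC400616 suspension allowed to adhere in 96-well plates at 37 °C; non-adherent cells and medium removed after 3, 6, 18 or 24 h. Wells washed with PBS, compounds added at graded concentrations in fresh RPMI 1640, then incubated a further 24 h at 37 °C. Biofilm quantified semiquantitatively by XTT reduction. SMIC50 is the concentration inhibiting biofilm metabolic activity by 50%.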

Candida albicans [16] = assay: Fungicidal activity in Candida albicans CPCC400616 assessed as reduction in viable colony formation measured within 16 hrs by time kill assay; type: functional; details: time hrs <16
Summary of the method: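 Diluted samples were plated on PDA and incubated 24 h at 35 °C. CFU were counted and log10 CFU/mL was plotted against time. Detection limit was 100 CFU/mL. Run in triplicate.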

Candida albicans [17] = assay: Fungicidal activity in Candida albicans CPCC400616 assessed as reduction in viable colony formation measured after 24 hrs by time kill assay; type: functional, organism-based
Candida albicans [18] = assay: Antifungal activity against fluconazole-resistant Candida albicans 901 assessed as fungal growth inhibition by CLSI protocol based method
Candida albicans [19] = assay: Antifungal activity against fluconazole-resistant Candida albicans 904 assessed as fungal growth inhibition by CLSI protocol based method
Candida albicans [20] = assay: Antifungal activity against fluconazole-resistant Candida albicans 632 assessed as fungal growth inhibition by CLSI protocol based method
Candida albicans [21] = assay: Antifungal activity against fluconazole-resistant Candida albicans 100 assessed as fungal growth inhibition by CLSI protocol based method
Candida albicans [22] = assay: Antifungal activity against fluconazole-resistant Candida albicans 103 assessed as fungal growth inhibition by CLSI protocol based method
Candida albicans [23] = assay: Antifungal activity against fluconazole-resistant Candida albicans 311 assessed as fungal growth inhibition by CLSI protocol based method

In the case of Cc1ccc(C(=O)C(Cn2ccnc2)NC(=O)c2ccc(-c3ccc(Cl)cc3)s2)cc1 (stereo unspecified), the MFC (Candida albicans [1]) is reported as 0.125 µg/mL (≈ 0.278 µM), the MBIC50 (Candida albicans [2]) is reported as >64 µg/mL and the MBIC50 (Candida albicans [3]) is reported as 8 µg/mL. For the same molecule, the MBIC50 (Candida albicans [4]) was 1 µg/mL, the MIC (Candida albicans [5]) was < 0.03 µg/mL and the MIC (Candida albicans [6]) was < 0.03 µg/mL. The MIC (Candida tropicalis) was < 0.03 µg/mL, the MIC (Cryptococcus neoformans) was 0.5 µg/mL (≈ 1.11 µM) and the MIC (Candida parapsilosis) was 0.5 µg/mL (≈ 1.11 µM). The MIC (Nakaseomyces glabratus) was 0.25 µg/mL (≈ 0.556 µM), the MIC (Pichia kudriavzevii) was 1 µg/mL (≈ 2.22 µM) and the Activity [7] was 42.91%. For the same molecule, the Activity [8] was 5.06%, the Activity [9] was 31.02% and the Activity [10] was 3.2%. For the same molecule, the Activity [11] was 8.64%, the IC50 (THLE-2) was 16.1 µM and the IC50 (A549) was 19.1 µM. For the same molecule, the IC50 (MCF7) was > 30 µM, the remaining at 1 h [12] was 93.1% and the remaining at 2 h [13] was 89.5%. The half-life [14] was > 4.8 h, the Activity (Candida albicans [15]) was “Dose-Dependent Effect” and the Activity (Candida albicans [16]) was 2 log10CFU/ml. The Activity (Candida albicans [17]) was “Dose-Dependent Effect”, the MIC (Candida albicans [18]) was 1 µg/mL (≈ 2.22 µM) and the MIC (Candida albicans [19]) was 0.25 µg/mL (≈ 0.556 µM). The MIC (Candida albicans [20]) was 1 µg/mL (≈ 2.22 µM), the MIC (Candida albicans [21]) was 0.5 µg/mL (≈ 1.11 µM) and the MIC (Candida albicans [22]) was 1 µg/mL (≈ 2.22 µM). For the same molecule, the MIC (Candida albicans [23]) was 1 µg/mL (≈ 2.22 µM).
